Measured values: ChEMBL document CHEMBL4014310, “Selective IKur Inhibitors for the Potential Treatment of Atrial Fibrillation: Optimization of the Phenyl Quinazoline Series Leading to Clinical Candidate 5-[5-Phenyl-4-(pyridin-2-ylmethylamino)quinazolin-2-yl]pyridine-3-sulfonamide” (J Med Chem, 2017)

Tests used:
[1] = target: T1, Potassium voltage-gated channel subfamily A member 5 (Homo sapiens, UniProt P22460); settings: at 0.3 µM
[2] = Protein binding in human plasma; assay type: ADME, cell-free; settings: read-out: PPB
[3] = Ratio of drug level in Sprague-Dawley rat brain to plasma at 3 mg/kg, iv administered as 10 mins infusion by LC-MS/MS analysis; assay type: ADME, organism-based; settings: brain and plasma, read-out: BPR
[4] = Protein binding in rat plasma; assay type: ADME, cell-free; settings: read-out: PPB
[5] = target: T2, Voltage-gated inwardly rectifying potassium channel KCNH2 (Homo sapiens, UniProt Q12809); assay: Inhibition of human ERG expressed in HEK293 cells by patch clamp method; assay type: cell-based
T2 sequence (Q12809 whole entry): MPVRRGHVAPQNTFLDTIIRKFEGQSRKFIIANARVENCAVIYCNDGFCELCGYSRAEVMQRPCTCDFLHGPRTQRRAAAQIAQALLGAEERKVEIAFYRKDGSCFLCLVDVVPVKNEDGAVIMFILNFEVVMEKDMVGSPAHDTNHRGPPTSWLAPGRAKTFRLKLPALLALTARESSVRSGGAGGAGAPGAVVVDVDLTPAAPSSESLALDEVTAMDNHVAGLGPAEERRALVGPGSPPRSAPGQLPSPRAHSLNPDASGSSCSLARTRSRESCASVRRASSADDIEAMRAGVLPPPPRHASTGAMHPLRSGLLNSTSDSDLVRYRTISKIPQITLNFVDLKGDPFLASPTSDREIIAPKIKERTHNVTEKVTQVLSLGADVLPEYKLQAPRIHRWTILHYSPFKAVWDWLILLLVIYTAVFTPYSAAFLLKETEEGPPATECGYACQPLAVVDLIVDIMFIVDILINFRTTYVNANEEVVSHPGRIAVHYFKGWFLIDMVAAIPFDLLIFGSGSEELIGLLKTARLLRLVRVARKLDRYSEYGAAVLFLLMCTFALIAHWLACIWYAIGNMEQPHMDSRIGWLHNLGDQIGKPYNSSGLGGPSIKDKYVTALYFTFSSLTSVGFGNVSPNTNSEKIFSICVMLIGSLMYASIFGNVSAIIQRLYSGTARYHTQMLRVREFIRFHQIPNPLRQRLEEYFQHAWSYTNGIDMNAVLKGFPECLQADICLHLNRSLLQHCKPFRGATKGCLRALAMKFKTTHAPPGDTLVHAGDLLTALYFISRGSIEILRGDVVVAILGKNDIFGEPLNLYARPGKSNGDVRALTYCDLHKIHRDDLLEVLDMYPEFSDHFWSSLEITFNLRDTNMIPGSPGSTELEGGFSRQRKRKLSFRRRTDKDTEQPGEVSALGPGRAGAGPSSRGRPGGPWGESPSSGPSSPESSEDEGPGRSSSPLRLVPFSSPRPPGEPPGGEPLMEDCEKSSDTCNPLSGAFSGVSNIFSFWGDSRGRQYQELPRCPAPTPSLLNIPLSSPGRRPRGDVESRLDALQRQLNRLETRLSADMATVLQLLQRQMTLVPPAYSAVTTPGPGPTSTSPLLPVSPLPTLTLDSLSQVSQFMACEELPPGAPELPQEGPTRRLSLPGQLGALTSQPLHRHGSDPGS

[6] = Stability in human liver microsomes assessed as compound remaining in presence of NADPH after 10 mins; assay type: ADME, microsome; settings: read-out: Stability
hERG (KCNH2) [7] = target: T3, hERG (KCNH2) (Homo sapiens, UniProt Q12809); assay: Inhibition of human ERG expressed in HEK293 cells at 10 uM by patch clamp method relative to control; assay type: cell-based; settings: HEK293 cells expressing human ERG
T3 sequence (Q12809 whole entry): as above

hERG (KCNH2) [8] = target: T3, hERG (KCNH2); assay: Inhibition of human ERG expressed in HEK293 cells at 1 uM by patch clamp method relative to control; assay type: cell-based; settings: HEK293 cells expressing human ERG
[9] = Solubility of the compound in ethanol/propylene glycol/PEG-400; assay type: physicochemical
[10] = target: T1, Potassium voltage-gated channel subfamily A member 5; assay: Inhibition of recombinant human Kv1.5 expressed in mouse L929 cells by patch clamp assay; assay type: cell-based
Method in brief: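 Whole-cell patch clamp of IKur current in mouse L-929 cells transfected with human KV1.5 and stably expressing the channel.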

[11] = target: T2, Voltage-gated inwardly rectifying potassium channel KCNH2; assay: Inhibition of human ERG expressed in HEK293 cells by flux assay
[12] = Prodrug conversion in monkey famotidine model assessed as 5-[5-phenyl-4-(pyridin-2-ylmethylamino)-quinazolin-2-yl]pyridine-3-sulfonamide formation in intestinal brush border; assay type: ADME, Macaca mulatta; settings: rhesus monkey, in vivo
Plasma = assay: Drug uptake in monkey famotidine model plasma; assay type: ADME, cell-free, Macaca mulatta; settings: rhesus monkey
[13] = Solubility of the compound in pH 1 to 8 solution using crystalline form; assay type: physicochemical

T1 sequence (P22460 whole entry): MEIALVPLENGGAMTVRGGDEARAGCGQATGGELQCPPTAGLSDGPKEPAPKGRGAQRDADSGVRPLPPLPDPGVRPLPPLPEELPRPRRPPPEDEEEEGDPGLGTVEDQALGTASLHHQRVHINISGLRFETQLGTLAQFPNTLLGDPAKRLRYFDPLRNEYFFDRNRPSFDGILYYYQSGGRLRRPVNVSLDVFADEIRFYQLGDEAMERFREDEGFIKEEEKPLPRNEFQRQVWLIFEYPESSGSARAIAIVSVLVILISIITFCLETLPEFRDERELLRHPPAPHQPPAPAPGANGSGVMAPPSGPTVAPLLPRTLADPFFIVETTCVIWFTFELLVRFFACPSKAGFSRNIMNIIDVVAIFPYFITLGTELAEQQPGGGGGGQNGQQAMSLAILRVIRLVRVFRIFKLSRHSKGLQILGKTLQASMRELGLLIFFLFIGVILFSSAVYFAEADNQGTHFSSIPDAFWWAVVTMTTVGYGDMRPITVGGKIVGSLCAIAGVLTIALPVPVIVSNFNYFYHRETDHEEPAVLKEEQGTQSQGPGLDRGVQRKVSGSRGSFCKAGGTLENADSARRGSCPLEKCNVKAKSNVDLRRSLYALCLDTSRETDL

Row | Structure (SMILES) | inhibition [1] | fraction unbound [2] | Kp at 10 min [3] | fraction unbound [4] | further results
1 | NC(=O)c1ccc(-c2cccc3nc(-c4cncnc4)nc(NCc4ccccn4)c23)cc1 | – | < 0.01 | 0.2 | < 0.01 | IC50 [5]: 1300 nM
2 | Nc1ncc(-c2nc(NCc3ccccn3)c3c(-c4ccccc4)cccc3n2)cn1 | 95% | < 0.005 | 3 | < 0.005 | IC50 [5]: 80000 nM
3 | CC(=O)Nc1ccc(-c2nc(NCc3ccccn3)c3c(-c4ccccc4)cccc3n2)cn1 | 80% | < 0.005 | 2 | < 0.005 | –
4 | COc1ncc(-c2nc(NCc3ccccn3)c3c(-c4ccccc4)cccc3n2)cn1 | – | – | 2.5 | – | –
5 | N#Cc1ncc(-c2nc(NCc3ccccn3)c3c(-c4ccccc4)cccc3n2)cn1 | 64% | – | 3 | – | –
6 | CC(=O)Nc1cncc(-c2nc(NCc3ccccn3)c3c(-c4ccccc4)cccc3n2)c1 | – | < 0.005 | 0.08 | < 0.005 | IC50 [10]: 100 nM; IC50 [5]: 2000 nM
7 | NS(=O)(=O)c1ccc(CCNc2nc(-c3cncnc3)nc3cccc(-c4ccccc4)c23)cc1 | 15% | – | – | – | IC50 [11]: 5.6 µM
8 | O=P(O)(O)NS(=O)(=O)c1cncc(-c2nc(NCc3ccccn3)c3c(-c4ccccc4)cccc3n2)c1 | – | – | – | – | Drug metabolism [12]: Metabolite_Detected; Drug uptake (Plasma): Not Active; solubility [13]: Soluble
9 | O=S(=O)(c1cccc(Nc2nc(Cl)nc3cccc(-c4ccccc4)c23)c1)N1CCOCC1 | – | – | 3 | – | IC50 [10]: 210 nM
10 | NC(=O)Nc1ccc(-c2nc(NCc3ccccn3)c3c(-c4ccccc4)cccc3n2)cn1 | 79% | < 0.005 | 1 | < 0.005 | –
11 | CN(C)c1ccc(-c2cccc3nc(-c4cncnc4)nc(NCc4ccccn4)c23)cc1 | – | – | – | – | IC50 [11]: > 80 µM; IC50 [10]: 330 nM; remaining at 10 min [6]: < 3%

Further lines, with some results ahead:

Row | inhibition [1] | fraction unbound [2] | Kp at 10 min [3] | fraction unbound [4] | Structure (SMILES) | further results
12 | 48% | – | – | – | NS(=O)(=O)c1ccncc1-c1nc(NCc2ccccn2)c2c(-c3ccccc3)cccc2n1 | –
13 | 92% | < 0.005 | 0.4 | < 0.005 | NS(=O)(=O)c1ccc(-c2nc(NCc3ccccn3)c3c(-c4ccccc4)cccc3n2)cn1 | –
14 | 73% | – | 0.6 | – | NS(=O)(=O)c1ccc(CCNc2nc(Cl)nc3cccc(-c4ccccc4)c23)cc1 | remaining at 10 min [6]: 68%
15 | 87% | < 0.005 | 0.07 | < 0.005 | CS(=O)(=O)Nc1cncc(-c2nc(NCc3ccccn3)c3c(-c4ccccc4)cccc3n2)c1 | inhibition at 10 µM (hERG (KCNH2) [7]): 94%
16 | 89% | < 0.005 | 0.3 | < 0.005 | NC(=O)c1cncc(-c2nc(NCc3ccccn3)c3c(-c4ccccc4)cccc3n2)c1 | inhibition at 1 µM (hERG (KCNH2) [8]): 26%
17 | 99% | < 0.005 | 0.04 | < 0.005 | NS(=O)(=O)Nc1cncc(-c2nc(NCc3ccccn3)c3c(-c4ccccc4)cccc3n2)c1 | solubility [9]: Insoluble; IC50 [5]: 800 nM
18 | 50% | – | 0.3 | – | c1ccc(CNc2nc(-c3cncnc3)nc3cccc(-c4cccc(N5CCOCC5)c4)c23)nc1 | –
19 | 91% | < 0.005 | 0.04 | < 0.005 | NC(=O)Nc1cncc(-c2nc(NCc3ccccn3)c3c(-c4ccccc4)cccc3n2)c1 | solubility [9]: Insoluble
20 | – | < 0.01 | 3 | < 0.01 | NC(=O)c1ccc(-c2nc(NCc3ccccn3)c3c(-c4ccccc4)cccc3n2)cn1 | IC50 [10]: 100 nM; IC50 [5]: 4600 nM
21 | 2% | < 0.005 | 0.3 | < 0.005 | O=C(NCC(F)(F)F)c1ccc(-c2cccc3nc(-c4cncnc4)nc(NCc4ccccn4)c23)cc1 | IC50 [5]: 4900 nM
22 | – | < 0.005 | 2.4 | < 0.005 | O=S(=O)(c1cccc(Nc2nc(-c3cncnc3)nc3cccc(-c4ccccc4)c23)c1)N1CCOCC1 | IC50 [10]: 80 nM
23 | 87% | – | – | – | NS(=O)(=O)c1cccc(-c2nc(NCc3ccccn3)c3c(-c4ccccc4)cccc3n2)n1 | –
24 | – | – | 1 | – | O=c1ccc(-c2nc(NCc3ccccn3)c3c(-c4ccccc4)cccc3n2)c[nH]1 | IC50 [5]: 500 nM
25 | – | – | 2.8 | – | c1ccc(-c2cccc3nc(-c4cncnc4)nc(NCc4ccccn4)c23)cc1 | –
